Results: ChEMBL document CHEMBL3580634, “Discovery of a high affinity and selective pyridine analog as a potential positron emission tomography imaging agent for cannabinoid type 2 receptor” (J Med Chem, 2015)

Key:
Cannabinoid receptor 2 [1] = molecular target: T1, Cannabinoid receptor 2 (Homo sapiens, UniProt P34972); test: Displacement of [3H]CP-55,940 from human CB2 receptor expressed in CHO cell membranes
Method in brief: (§1)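 Membranes from CHO cells expressing human or murine CB2 were incubated with [3H]CP-55,940 in 50 mM Tris, 5 mM MgCl2, 2.5 mM EGTA, 0.1% fatty-acid-free BSA, pH 7.4, 1 h at 30 °C with shaking. Reaction stopped by filtration through PEI-coated GF/B. Ki from nonlinear regression using saturation-derived Kd. Ten concentrations in triplicate.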

Cannabinoid receptor 2 [2] = molecular target: Cannabinoid receptor 2 (Mus musculus, UniProt P47936); test: Displacement of [3H]CP-55,940 from mouse CB2 receptor expressed in CHO cell membranes; method in brief: as §1
Chain of Cannabinoid receptor 2 (Mus musculus, UniProt P47936) (P47936 whole entry): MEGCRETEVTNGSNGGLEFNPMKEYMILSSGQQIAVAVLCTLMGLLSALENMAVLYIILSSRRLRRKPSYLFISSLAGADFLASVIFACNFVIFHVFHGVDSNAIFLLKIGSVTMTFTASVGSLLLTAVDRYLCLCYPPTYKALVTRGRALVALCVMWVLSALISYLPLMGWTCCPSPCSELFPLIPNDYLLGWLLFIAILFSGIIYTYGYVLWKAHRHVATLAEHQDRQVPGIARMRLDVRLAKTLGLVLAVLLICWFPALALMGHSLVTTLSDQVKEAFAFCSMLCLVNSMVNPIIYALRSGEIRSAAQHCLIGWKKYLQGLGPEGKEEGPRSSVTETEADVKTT

Cannabinoid receptor 1 = Cannabinoid receptor 1 (Homo sapiens, UniProt P21554); test: Activity at human CB1 receptor expressed in CHO cells assessed as cAMP accumulation incubated for 30 mins by time-resolved FRET assay; type: functional, cell-based
Chain of Cannabinoid receptor 1 (P21554 whole entry, looked up): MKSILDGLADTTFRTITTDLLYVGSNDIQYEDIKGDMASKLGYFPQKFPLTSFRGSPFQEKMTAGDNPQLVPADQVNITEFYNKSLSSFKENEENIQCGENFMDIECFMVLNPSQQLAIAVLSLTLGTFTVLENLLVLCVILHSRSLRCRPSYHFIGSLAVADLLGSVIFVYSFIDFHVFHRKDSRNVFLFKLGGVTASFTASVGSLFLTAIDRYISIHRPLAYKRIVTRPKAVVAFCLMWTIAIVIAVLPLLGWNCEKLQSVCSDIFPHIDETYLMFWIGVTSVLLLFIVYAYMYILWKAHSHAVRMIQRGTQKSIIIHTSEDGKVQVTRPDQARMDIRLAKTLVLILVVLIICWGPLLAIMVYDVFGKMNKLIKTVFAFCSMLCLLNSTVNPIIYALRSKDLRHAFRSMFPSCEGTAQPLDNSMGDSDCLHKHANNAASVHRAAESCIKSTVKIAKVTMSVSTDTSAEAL
Method in brief: (§2)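 CHO cells expressing human CB1 or CB2 were seeded 1 day before in DMEM/HT supplement/10% FCS. Medium was replaced with Krebs Ringer bicarbonate buffer containing 1 mM IBMX, 30 min at 30 °C, then compound added for 30 min at 30 °C. cAMP was read by time-resolved FRET (cAMP-Nano-TRF kit) against a standard curve from 10 μM to 0.13 nM. Ten concentrations in triplicate, single experiment.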

Cannabinoid receptor 2 [3] = molecular target: T1, Cannabinoid receptor 2; test: Activity at human CB2 receptor expressed in CHO cells assessed as cAMP accumulation incubated for 30 mins by time-resolved FRET assay; type: functional, cell-based; method in brief: as §2
CHO = test: Selectivity index, ratio of EC50 for human CB1 receptor expressed in CHO cells to EC50 for human CB2 receptor expressed in CHO cells; type: cell-based
[4] = Lipophilicity, log D of the compound in n-octanol/phosphate buffer pH 7.4 by shake flask method; type: physicochemical

T1 sequence (P34972 whole entry): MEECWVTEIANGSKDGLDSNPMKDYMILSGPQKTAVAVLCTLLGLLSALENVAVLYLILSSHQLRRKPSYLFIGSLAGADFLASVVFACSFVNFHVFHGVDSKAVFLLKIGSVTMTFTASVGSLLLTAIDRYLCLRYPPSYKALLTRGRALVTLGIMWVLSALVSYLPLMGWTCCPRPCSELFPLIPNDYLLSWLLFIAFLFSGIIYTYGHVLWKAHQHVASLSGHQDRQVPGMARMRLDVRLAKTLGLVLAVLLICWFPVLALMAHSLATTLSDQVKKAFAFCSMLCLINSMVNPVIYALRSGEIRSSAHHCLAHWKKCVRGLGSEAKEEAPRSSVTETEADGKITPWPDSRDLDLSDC

SMILES	Ki (Cannabinoid receptor 2 [1])	Ki (Cannabinoid receptor 2 [2])	EC50 (Cannabinoid receptor 1)	EC50 (Cannabinoid receptor 2 [3])	Ratio EC50 (CHO)	Ratio EC50 (CHO; tested as the 11C-labelled form)	logD [4]
CC(C)(Cc1nnc(-c2ccc(F)cc2)o1)NC(=O)c1ccc(C2CCCC2)c(OCC2CC2)n1	416 nM	403 nM	> 10 µM	–	–	–	–
CCC(CC)(NC(=O)c1ccc(N2CC(F)(F)C2)c(OCC2CC2)n1)C(=O)NCCF	774 nM	403 nM	> 10 µM	27 nM	–	–	–
COC1CN(c2ccc(C(=O)NCC3(O)CCCCC3)nc2OCC2CC2)C1	2870 nM	2230 nM	> 10 µM	–	–	–	–
CC(C)(NC(=O)c1ccc(N2CC(F)(F)C2)c(OCC2CC2)n1)c1nnc(-c2ccccc2)o1	3960 nM	> 10000 nM	> 10 µM	> 10000 nM	–	–	–
CC(C)(NC(=O)c1ccc(N2CC(F)(F)C2)c(OCC2CC2)n1)c1nnc(C2CC2)o1	> 10000 nM	> 10000 nM	> 10 µM	> 10000 nM	–	–	–
CCOC(=O)C(CC)(CC)NC(=O)c1ccc(N2CC(OC)C2)c(OCC2CC2)n1	2.5 nM	1.8 nM	> 10 µM	4.4 nM	> 1000	150	–
CC(C)(NC(=O)c1ccc(N2CC(F)(F)C2)c(OCC2CC2)n1)c1nnc(-c2cccnc2)o1	> 10000 nM	> 10000 nM	> 10 µM	396 nM	–	–	–
COCCOCC(C)(C)c1cc(NC(=O)c2ccc(C3CCCC3)c(OCC3CC3)n2)on1	294 nM	12.7 nM	> 10 µM	–	–	–	–
CCC(CC)(NC(=O)c1ccc(N2CC(F)(F)C2)c(OCC2CC2)n1)C(=O)NC	179 nM	245 nM	> 10 µM	4.3 nM	–	–	3.76
CCC(CC)(NC(=O)c1ccc(N2CC(OC)C2)c(OCC2CC2)n1)C(=O)NCCCF	2060 nM	5260 nM	> 10 µM	–	–	–	3.67
